Measured values pooled from the literature.
Converted amounts (≈) assume the structure as drawn.

| SMILES | tested on | assay | system | setting | quantity | result |
| --- | --- | --- | --- | --- | --- | --- |
| CC[C@H](C)C[C@H](C)CCCCCCCCC(=O)N[C@H]1C[C@@H](O)[C@@H](NCCN)NC(=O)[C@@H]2[C@@H](O)CCN2C(=O)[C@H]([C@H](O)CCN)NC(=O)[C@H]([C@H](O)[C@@H](O)c2ccc(O)cc2)NC(=O)[C@@H]2C[C@@H](O)CN2C(=O)[C@H]([C@@H](C)O)NC1=O | Pichia kudriavzevii | microbial growth, broth dilution | ATCC14243 | 48 h | MIC | 4 µg/mL (≈ 3.66 µM) |
| CCN(CC)CCCC(C)Nc1ccnc2cc(Cl)ccc12 (stereo not shown) | Plasmodium knowlesi | parasite growth, SYBR Green | – | – | IC50 | 19.5 nM |
| O=c1[nH]c(=O)n([C@H]2C[C@H](O)[C@@H](CO)O2)cc1F | Influenza A virus | viral replication, inhibitor, ELISA | MDCK, H1N1 | 24 h | IC50 | 30200 nM |
| COC(=O)OCOc1c2n(ccc1=O)N([C@@H]1c3ccccc3SCc3c1ccc(F)c3F)[C@@H]1COCCN1C2=O | Influenza A virus | viral replication, inhibitor | MDCK, H1N1 WSN | – | EC50 | 0.946 nM |
| N.N.[Cl][Pt][Cl] | SU-DHL-8 | cell growth or viability, ATP luminescence | – | 72 h | IC50 | 940 nM |
| N=C(CC(O)c1cc2c(F)cc(F)cc2c2cc(C(F)(F)F)ccc12)Nc1ccc(F)c(F)c1 (stereo not shown) | Plasmodium knowlesi | parasite growth, SYBR Green | – | – | IC50 | 2.4 nM |
| O=C1c2ccccc2-c2c3c(cc4ccnc1c24)OCO3 | HuCC-A1 | cell growth or viability, MTT | – | 75 h | IC50 | 10000 nM |
| NC(=O)c1ncn([C@@H]2O[C@H](CO)[C@@H](O)[C@H]2O)n1 | Influenza A virus | viral replication, inhibitor, ELISA | MDCK, H1N1 | 24 h | IC50 | 3440 nM |
| O=c1c2ccccc2[se]n1-c1ccccc1 | Influenza A virus | viral replication | Vero, H1N1 | 48 h | IC50 | 1570 nM |
| NC(=O)c1nc(F)c[nH]c1=O | Influenza A virus | viral replication, inhibitor | H1N1 PR/8 | – | EC50 | 1320 nM |
| CC(=O)NC[C@H]1CN(c2ccc(N3CCOCC3)c(F)c2)C(=O)O1 | Enterococcus | microbial growth, broth dilution | VRE | – | MIC | 2 µg/mL (≈ 5.93 µM) |
| CC(C)C(=O)OC[C@H]1O[C@@H](n2ccc(NO)nc2=O)[C@H](O)[C@@H]1O | Influenza A virus | viral replication, inhibitor, ELISA | MDCK, H1N1 | 24 h | IC50 | 28300 nM |
| C[C@@H]1C[C@@H]([C@H](O)CC2CC(=O)NC(=O)C2)C(=O)[C@@H](C)C1 | Fusarium solani | microbial growth, broth dilution | – | – | MIC | 12 µg/mL (≈ 42.7 µM) |
